In ChEMBL document CHEMBL1268838, “The synthesis and biologic evaluation of anti-platelet and cytotoxic β-nitrostyrenes” (Bioorg Med Chem, 2010):

Assays:
MDA-MB-231 [1] = assay: Cytotoxicity against human MDA-MB-231 cells after 72 hrs by MTT assay; format: functional, cell-based; conditions: MDA-MB-231, 72 h
In short: (§1)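 MDA-MB-231 breast cancer or HBL-100 non-malignant breast epithelial cells: freshly trypsinized cells seeded at 8000 per well, with compound added from DMSO-diluted stock. After 72 h, attached cells were given MTT (0.5 mg/mL, 1 h) and solubilized in DMSO.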

HBL-100 [2] = assay: Cytotoxicity against human HBL100 cells at 20 uM after 72 hrs by MTT assay; format: functional; conditions: HBL-100, 72 h
[3] = Antiaggregatory activity in human platelets assessed as inhibition of thrombin-induced platelet aggregation preincubated for 3 mins before thrombin challenge by turbidimetry analysis; format: functional, cell-based
In short: (§2)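 Washed platelets from ACD-anticoagulated blood of drug-free healthy volunteers, resuspended at 3 × 10⁸/ml in Tyrode's solution with Ca²⁺ 2 mM, glucose 11.1 mM and BSA 3.5 mg/ml. Platelets were stirred at 1200 rpm and 37 °C for 3 min with DMSO (0.5%, vehicle) or compound, then the inducer was added. Aggregation was read by light-transmission aggregometry. IC50 is the mean of two independent experiments (TPA lines n = 3).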

[4] = Antiaggregatory activity in human platelets assessed as inhibition of collagen-induced platelet aggregation preincubated for 3 mins before collagen challenge by turbidimetry analysis; format: functional, cell-based; in short: as §2
HBL-100 [5] = assay: Cytotoxicity against human HBL100 cells after 72 hrs by MTT assay; format: functional, cell-based; conditions: HBL-100, 72 h; in short: as §1
MDA-MB-231 [6] = assay: Cytotoxicity against human MDA-MB-231 cells at 20 uM after 72 hrs by MTT assay; format: functional; conditions: MDA-MB-231, 72 h

Row | Compound | IC50 (MDA-MB-231 [1]) [µM] | inhibition at 20 µM (HBL-100 [2]) [%] | IC50 [3] [µM] | IC50 [4] [µM] | IC50 (HBL-100 [5]) [µM] | inhibition at 20 µM (MDA-MB-231 [6]) [%]
1 | CCOc1cc(/C=C/[N+](=O)[O-])ccc1O | > 20 | 35.2 | 78.1 | 16.2 | > 20 | 34.4
2 | O=[N+]([O-])/C(O)=C/c1ccccc1 | 13.9 | 34.9 | 35.5 | 7.8 | > 20 | 21.2
3 | O=[N+]([O-])C(=Cc1ccccc1)[N+](=O)[O-] | 9.9 | 34.2 | 5.7 | 3 | > 20 | –
4 | COc1cc(/C=C/[N+](=O)[O-])ccc1OC(=O)c1cc(Cl)cc(Cl)c1 | > 20 | 15.6 | 1.9 | 1.4 | > 20 | 20
5 | COc1cc(/C=C/[N+](=O)[O-])ccc1OC(=O)c1ccc(F)c(F)c1F | > 20 | 1.1 | 23 | 2.7 | > 20 | 3.7
6 | COc1cc(/C=C/[N+](=O)[O-])ccc1OC(=O)c1cc(F)c(F)c(F)c1 | 12.4 | 16.6 | 1.4 | 0.9 | > 20 | –
7 | COc1cc(/C=C/[N+](=O)[O-])ccc1OC(=O)c1cc(OC)c(OC)c(OC)c1 | 13.9 | 47.4 | 1.1 | 1.1 | > 20 | –
8 | CCOc1cc(/C=C/[N+](=O)[O-])ccc1OC(=O)c1ccccc1 | 15.3 | – | 1.2 | 1 | 11.6 | –
9 | COc1ccc(/C=C/[N+](=O)[O-])cc1OC(=O)c1ccccc1 | 7.7 | 79.8 | 1.9 | 0.8 | < 10 | –
10 | CCOc1cc(/C=C(\C)[N+](=O)[O-])ccc1OC(=O)c1ccccc1 | 12.1 | – | 0.8 | 1.1 | 14.6 | –
11 | COc1ccc(/C=C(\C)[N+](=O)[O-])cc1OC(=O)c1ccccc1 | 6.6 | – | 2.9 | 1 | 7.3 | –
12 | COc1cc(/C=C/[N+](=O)[O-])ccc1OC(=O)c1ccccc1F | > 20 | 4.9 | 4.7 | 1.6 | > 20 | 26.5
13 | COc1cc(/C=C/[N+](=O)[O-])ccc1OC(=O)c1ccccc1Cl | > 20 | 8.2 | 1 | 0.6 | > 20 | 7
14 | COc1cc(/C=C/[N+](=O)[O-])ccc1OC(=O)c1ccccc1Br | > 20 | 10 | 5.4 | 2 | > 20 | 8.3
15 | COc1cc(/C=C/[N+](=O)[O-])ccc1OC(=O)c1ccccc1C(F)(F)F | > 20 | 2.4 | 2.5 | 1.3 | > 20 | 20.4
16 | COc1cc(/C=C/[N+](=O)[O-])ccc1OC(=O)c1ccccc1C | > 20 | 1.8 | 1.5 | 1.2 | > 20 | 36.3
17 | COc1cc(/C=C/[N+](=O)[O-])ccc1OC(=O)c1ccccc1OC | 19.4 | 8.8 | 2.1 | 0.8 | > 10 | –
18 | COc1cc(/C=C/[N+](=O)[O-])ccc1OC(=O)c1cccc(F)c1 | > 20 | 38.2 | 2.6 | 1.4 | > 20 | 44.9
19 | COc1cc(/C=C/[N+](=O)[O-])ccc1OC(=O)c1cccc(Cl)c1 | 18.9 | 23.2 | 1.2 | 0.5 | > 20 | –
20 | COc1cc(/C=C/[N+](=O)[O-])ccc1OC(=O)c1cccc(Br)c1 | > 20 | 18.2 | 1.3 | 0.9 | > 20 | 19.1
21 | COc1cc(/C=C/[N+](=O)[O-])ccc1OC(=O)c1cccc(C(F)(F)F)c1 | > 20 | 12.5 | 3.3 | 1.7 | > 20 | 34.9
22 | COc1cc(/C=C/[N+](=O)[O-])ccc1OC(=O)c1cccc(C)c1 | 13.4 | – | 1.7 | 0.9 | 4.1 | –
23 | COc1cccc(C(=O)Oc2ccc(/C=C/[N+](=O)[O-])cc2OC)c1 | > 20 | – | 2.9 | 0.7 | 12.1 | 28.9

Row | Compound | IC50 (MDA-MB-231 [1]) [µM] | inhibition at 20 µM (HBL-100 [2]) [%] | IC50 [3] [µM] | IC50 [4] [µM] | IC50 (HBL-100 [5]) [µM] | inhibition at 20 µM (MDA-MB-231 [6]) [%]
24 | COc1cc(/C=C/[N+](=O)[O-])ccc1OC(=O)c1ccc(F)cc1 | 9.8 | 25.1 | 0.9 | 0.8 | > 20 | –
25 | COc1cc(/C=C/[N+](=O)[O-])ccc1OC(=O)c1ccc(Cl)cc1 | > 20 | 7.3 | 1.5 | 0.7 | > 20 | 33.2
26 | COc1cc(/C=C/[N+](=O)[O-])ccc1OC(=O)c1ccc(Br)cc1 | > 20 | 6.3 | 1.2 | 0.6 | > 20 | 9.1
27 | COc1cc(/C=C/[N+](=O)[O-])ccc1OC(=O)c1ccc(C(F)(F)F)cc1 | > 20 | -7.3 | 6.2 | 8.3 | > 20 | -4.9
28 | COc1cc(/C=C/[N+](=O)[O-])ccc1OC(=O)c1ccc(C)cc1 | > 20 | 8 | 2.7 | 2 | > 20 | 7.9
29 | COc1ccc(C(=O)Oc2ccc(/C=C/[N+](=O)[O-])cc2OC)cc1 | 18.1 | 22.7 | 3.5 | 0.8 | > 20 | –
30 | COc1cc(/C=C/[N+](=O)[O-])ccc1OC(=O)c1cccc(F)c1F | > 20 | 4.1 | 3.3 | 1.6 | > 20 | 25.5
31 | COc1cc(/C=C/[N+](=O)[O-])ccc1OC(=O)c1ccc(F)cc1F | > 20 | 16 | 3 | 2 | > 20 | 18.5
32 | COc1cc(/C=C/[N+](=O)[O-])ccc1OC(=O)c1ccc(F)c(F)c1 | > 20 | 0.5 | 2.9 | 1.1 | > 20 | 22.1
33 | COc1cc(/C=C/[N+](=O)[O-])ccc1OC(=O)c1cc(F)cc(F)c1 | > 20 | 19 | 3.4 | 1.4 | > 20 | 24.7
34 | COc1cc(/C=C/[N+](=O)[O-])ccc1OC(=O)c1ccc(Cl)cc1Cl | > 20 | 9.9 | 0.7 | 0.7 | > 20 | -0.1
35 | COc1cc(/C=C/[N+](=O)[O-])ccc1OC(=O)c1ccc(Cl)c(Cl)c1 | > 20 | 15.2 | 1 | 1.8 | > 20 | 9.4
36 | Cc1ccc(/C=C/[N+](=O)[O-])cc1 | > 20 | – | 8.9 | 5.9 | 15 | –
37 | O=[N+]([O-])/C=C/c1ccc(Cl)cc1 | > 20 | – | 7.5 | 3.5 | 15.7 | 36.6
38 | COc1ccc(/C=C/[N+](=O)[O-])cc1 | 16.3 | – | 12.1 | 3.5 | 13 | –
39 | O=[N+]([O-])/C=C/c1ccc(O)cc1 | > 20 | – | 45.1 | 18.4 | 16.3 | 38.3
40 | COc1cc(/C=C/[N+](=O)[O-])ccc1O | – | – | 66.5 | 16.4 | – | –
41 | COc1cc(/C=C/[N+](=O)[O-])ccc1OC(=O)c1ccccc1 | 13.1 | 0 | 2.7 | 1.1 | > 20 | –
42 | COc1ccc(/C=C/[N+](=O)[O-])cc1O | 18.9 | – | 28.5 | 7.2 | 12.8 | –
43 | COc1ccc(/C=C/[N+](=O)[O-])cc1OC | – | – | 12.8 | 7.6 | – | –
44 | O=[N+]([O-])/C=C/c1ccc2c(c1)OCO2 | 14 | 39.2 | 14 | 7.2 | > 20 | –
45 | O=[N+]([O-])/C=C/c1ccccc1 [(2-NITROVINYL)BENZENE] | – | – | 17.8 | 4.9 | – | –
